ChEMBL document CHEMBL4251600, “Bioactive products from singlet oxygen photooxygenation of cannabinoids” (Eur J Med Chem, 2018)
pIC50, pKi: −log10 of the molar value. Converted amounts (≈) assume the structure as drawn. The source made the active and inactive calls. No cut-off for these calls is given here.

Legend:
[1] = target: T1, Cannabinoid receptor 2 (Homo sapiens, UniProt P34972); assay: Displacement of [3H]CP-55,940 from recombinant human full length CB2 receptor expressed in HEK293 cell membranes after 90 mins by topcount method
T1 sequence (P34972 whole entry): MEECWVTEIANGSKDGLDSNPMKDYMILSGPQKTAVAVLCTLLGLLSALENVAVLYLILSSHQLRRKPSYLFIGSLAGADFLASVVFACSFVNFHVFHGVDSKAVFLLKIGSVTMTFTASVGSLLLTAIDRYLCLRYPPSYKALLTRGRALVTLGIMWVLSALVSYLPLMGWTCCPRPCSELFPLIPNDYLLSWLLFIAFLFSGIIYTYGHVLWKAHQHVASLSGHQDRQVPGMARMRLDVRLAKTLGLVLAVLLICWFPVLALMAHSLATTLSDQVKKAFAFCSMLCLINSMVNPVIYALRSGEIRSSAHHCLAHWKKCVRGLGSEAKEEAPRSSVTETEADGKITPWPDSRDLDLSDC

[2] = target: T2, Cannabinoid receptor 1 (Homo sapiens, UniProt P21554); assay: Agonist activity at recombinant human full length CB1 receptor expressed in HEK293 cell membranes after 2 hrs by [35S]GTP-gammaS binding assay; type: functional
T2 sequence (P21554 whole entry): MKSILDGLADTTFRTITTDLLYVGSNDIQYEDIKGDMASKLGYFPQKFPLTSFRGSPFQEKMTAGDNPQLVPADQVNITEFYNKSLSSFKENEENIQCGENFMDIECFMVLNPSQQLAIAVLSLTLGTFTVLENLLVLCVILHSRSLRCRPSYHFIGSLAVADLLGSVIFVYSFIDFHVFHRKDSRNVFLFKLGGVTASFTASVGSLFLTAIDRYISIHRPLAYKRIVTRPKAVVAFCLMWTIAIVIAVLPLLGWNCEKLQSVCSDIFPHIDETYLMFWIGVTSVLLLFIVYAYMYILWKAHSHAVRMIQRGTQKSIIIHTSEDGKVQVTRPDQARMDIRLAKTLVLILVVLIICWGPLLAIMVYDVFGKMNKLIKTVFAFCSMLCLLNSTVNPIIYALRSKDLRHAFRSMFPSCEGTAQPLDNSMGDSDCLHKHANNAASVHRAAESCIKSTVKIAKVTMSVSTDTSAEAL
In short: (§1)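 Membranes (20 µg/well) from HEK293 cells stably transfected with human CB1 or CB2 cDNA were incubated with test compound and 0.5 nM [35S]-GTP-γS. Buffer: 50 mM Tris-HCl, 0.2 mM EGTA, 9 mM MgCl2, 150 mM NaCl, 50 µM GDP, 1.4 mg/ml BSA. Incubation ran 2 h at 30°C and was stopped by vacuum filtration through GF/B filters with cold Tris-HCl. Nonspecific binding was taken with 40 µM GTP-γS.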

[3] = target: T2, Cannabinoid receptor 1; assay: Displacement of [3H]CP-55,940 from recombinant human full length CB1 receptor expressed in HEK293 cell membranes after 90 mins by topcount method
[4] = target: T1, Cannabinoid receptor 2; assay: Agonist activity at recombinant human full length CB2 receptor expressed in HEK293 cell membranes after 2 hrs by [35S]GTP-gammaS binding assay; type: functional; in short: as §1
[5] = system: Staphylococcus aureus; assay: Antimicrobial activity against methicillin-resistant Staphylococcus aureus by modified CLSI based method; type: functional, organism-based
[6] = system: Nakaseomyces glabratus; assay: Antifungal activity against Candida glabrata by modified CLSI based method; type: functional, organism-based
[7] = system: Pichia kudriavzevii; assay: Antifungal activity against Candida krusei by modified CLSI based method; type: functional, organism-based
[8] = system: Plasmodium falciparum; assay: Antiplasmodial activity against chloroquine-resistant Plasmodium falciparum W2 infected in red blood cells incubated for 72 hrs by parasite LDH release based colorimetric assay; type: functional, organism-based; settings: W2, 72 h
[9] = system: Plasmodium falciparum; assay: Antiplasmodial activity against chloroquine-sensitive Plasmodium falciparum D6 infected in red blood cells incubated for 72 hrs by parasite LDH release based colorimetric assay; type: functional, organism-based; settings: D6, 72 h
[10] = system: Staphylococcus aureus; assay: Antimicrobial activity against Staphylococcus aureus by modified CLSI based method; type: functional, organism-based; settings: for IC50: read-out: IC50
[11] = system: Cryptococcus neoformans; assay: Antifungal activity against Cryptococcus neoformans by alamar blue assay; type: functional, organism-based; settings: for IC50: read-out: IC50
[12] = system: Leishmania donovani; assay: Antileishmanial activity against Leishmania donovani promastigotes incubated for 48 hrs by alamar blue assay; type: functional, organism-based; settings: Leishmania donovani, 48 h; for IC50: read-out: IC50; for IC90: read-out: IC90
[13] = target: T1, Cannabinoid receptor 2; assay: Agonist activity at recombinant human full length CB2 receptor expressed in HEK293 cell membranes at 100 uM after 2 hrs by [35S]GTP-gammaS binding assay relative to CP-55,940; type: functional
[14] = target: T2, Cannabinoid receptor 1; assay: Agonist activity at recombinant human full length CB1 receptor expressed in HEK293 cell membranes at 100 uM after 2 hrs by [35S]GTP-gammaS binding assay relative to CP-55,940; type: functional
[15] = Staphylococcus aureus, read-out: IC50
[16] = Staphylococcus aureus, read-out: MIC
[17] = Cryptococcus neoformans, read-out: MIC

## CCCCCc1cc(OC(C)=O)c2c(c1)OC(C)(C)[C@@H]1CC=C(C)C[C@@H]21
[1]
  pIC50: 6.50
  pKi: 6.80
[2]
  pIC50: 7.06
  pKi: 7.37
[3]
  pIC50: 7.06
  pKi: 7.36
[4]
  pIC50: 6.29
  pKi: 6.59

## C=C1C[C@H]2C3=C(OC(C)(C)[C@@H]2CC1OO)C(=O)C(CCCCC)=CC3=O (stereo in doubt; 26)
[5]
  MIC: inactive
[6]
  MIC: inactive
[7]
  MIC: inactive

## C=C1C[C@H]2c3c(O)cc(CCCCC)cc3OC(C)(C)[C@@H]2C[C@H]1O
[5]
  IC50: Not Active
  MIC: inactive
[8]
  IC50: 1.7 µg/mL (≈ 5.14 µM)
[6]
  IC50: Not Active
  MIC: inactive
[9]
  IC50: 2.4 µg/mL (≈ 7.26 µM)
[10]
  MIC: inactive
[10]; Staphylococcus aureus
  IC50: 10.7 µg/mL (≈ 32.4 µM)
[7]
  IC50: Not Active
  MIC: inactive
[11]
  MIC: inactive
[11]; Cryptococcus neoformans
  IC50: 8.34 µg/mL (≈ 25.2 µM)

## CCCCCC1=CC(=O)C2=C(OC(C)(C)[C@@H]3C=CC(C)(OO)C[C@@H]23)C1=O (stereo not given in full)
[5]; Staphylococcus aureus
  MIC: 5 µg/mL (≈ 13.9 µM)
[5]; [15]
  IC50: 2.63 µg/mL (≈ 7.3 µM)
[6]; Nakaseomyces glabratus
  MIC: 10 µg/mL (≈ 27.7 µM)
[6]; Nakaseomyces glabratus, read-out: IC50
  IC50: 6.54 µg/mL (≈ 18.1 µM)
[10]; Staphylococcus aureus
  IC50: 1.3 µg/mL (≈ 3.61 µM)
[10]; [16]
  MIC: 2.5 µg/mL (≈ 6.94 µM)
[12]
  IC50: 0.7 µg/mL (≈ 1.94 µM)
  IC90: 1.2 µg/mL (≈ 3.33 µM)
[7]; Pichia kudriavzevii
  MIC: 10 µg/mL (≈ 27.7 µM)
[7]; Pichia kudriavzevii, read-out: IC50
  IC50: 5.77 µg/mL (≈ 16 µM)
[11]; Cryptococcus neoformans
  IC50: 0.93 µg/mL (≈ 2.58 µM)
[11]; [17]
  MIC: 2.5 µg/mL (≈ 6.94 µM)

## CCCCCc1cc(O)c2c(c1)OC(C)(C)C1=C2C(O)C(C)(OC)CC1 (stereo not given)
[1]
  pIC50: 6.22
  pKi: 6.52
[3]
  pIC50: 5.97
  pKi: 6.27
[13]
  Emax: 40%
[14]
  Emax: 20%
[12]
  IC50: 35 µg/mL (≈ 97.1 µM)
  IC90: > 40 µg/mL

## CCCCCc1cc(OC(C)=O)c2c(c1)OC(C)(C)C1=C2C(O)C(C)(O)CC1 (stereo not given)
[8]
  IC50: 3.2 µg/mL (≈ 8.24 µM)
[9]
  IC50: 4.5 µg/mL (≈ 11.6 µM)

## CCCCCc1cc(O)c2c(c1)OC(C)(C)C1=C2C(OCC)C(C)(O)CC1 (stereo not given)
[5]
  MIC: inactive
[5]; [15]
  IC50: 17.1 µg/mL (≈ 45.6 µM)
[8]
  IC50: 3.7 µg/mL (≈ 9.88 µM)
[6]
  IC50: Not Active
  MIC: inactive
[9]
  IC50: 3.6 µg/mL (≈ 9.61 µM)
[10]
  MIC: inactive
[10]; Staphylococcus aureus
  IC50: 4.86 µg/mL (≈ 13 µM)
[12]
  IC50: 3 µg/mL (≈ 8.01 µM)
  IC90: 6 µg/mL (≈ 16 µM)
[7]
  IC50: Not Active
  MIC: inactive
[11]
  MIC: inactive
[11]; Cryptococcus neoformans
  IC50: 4.57 µg/mL (≈ 12.2 µM)

## CCCCCc1cc2c(c(OS(=O)(=O)c3ccc(C)cc3)c1)C1=C(CC[C@](C)(O)[C@H]1OCC)C(C)(C)O2
[8]
  IC50: 1.8 µg/mL (≈ 3.4 µM)
[9]
  IC50: 2.2 µg/mL (≈ 4.16 µM)
[12]
  IC50: 4.5 µg/mL (≈ 8.51 µM)
  IC90: 22 µg/mL (≈ 41.6 µM)

## CCCCCc1cc2c(c(OS(=O)(=O)c3ccc(C)cc3)c1)[C@H]1[C@@H](CC=C(C)[C@@H]1O)C(C)(C)O2
[5]
  MIC: inactive
[6]
  MIC: inactive
[10]
  MIC: inactive
[7]
  MIC: inactive
[11]
  MIC: inactive

## CCCCCc1cc2c(c(OS(=O)(=O)c3ccc(C)cc3)c1)[C@H]1[C@@H](CC=C(C)[C@@H]1OO)C(C)(C)O2
[1]
  pIC50: 6.07
  pKi: 6.37
[3]
  pIC50: 5.99
  pKi: 6.29

## CCCCCc1cc2c(c(OS(=O)(=O)c3ccc(C)cc3)c1)[C@@H]1CC(C)(OO)C=C[C@H]1C(C)(C)O2 (stereo not given in full)
[1]
  pIC50: 6.38
  pKi: 6.68
[2]
  pIC50: 7.01
  pKi: 7.32
[3]
  pIC50: 6.56
  pKi: 6.86
[13]
  Emax: 90%
[4]
  pIC50: 5.76
  pKi: 6.06
[14]
  Emax: 20%

## C=C1CC[C@@H]2[C@H](c3c(cc(CCCCC)cc3OS(=O)(=O)c3ccc(C)cc3)OC2(C)C)[C@@H]1OO
[12]
  IC50: 3.1 µg/mL (≈ 6.19 µM)
  IC90: 6.5 µg/mL (≈ 13 µM)

## C[C@@H]1CC[C@H]2[C@@H](C)C(=O)O[C@@H]3O[C@@]4(C)CC[C@@H]1[C@]32OO4 [ARTEMISININ]
[8]
  IC50: 0.014 µg/mL (≈ 0.0496 µM)

## C[C@@H]1[C@H](O)[C@@H](C)/C=C/C=C/C=C/C=C/C=C/C=C/C=C/[C@H](O[C@@H]2O[C@H](C)[C@@H](O)[C@H](N)[C@@H]2O)C[C@@H]2O[C@](O)(C[C@@H](O)C[C@@H](O)[C@H](O)CC[C@@H](O)C[C@@H](O)CC(=O)O[C@H]1C)C[C@H](O)[C@H]2C(=O)O [AMPHOTERICIN B]
[12]
  IC50: 0.16 µg/mL (≈ 0.173 µM)
  IC90: 0.33 µg/mL (≈ 0.357 µM)
[11]; Cryptococcus neoformans
  IC50: 1.36 µg/mL (≈ 1.47 µM)
[11]; [17]
  MIC: 2.5 µg/mL (≈ 2.71 µM)

## N=C(N)c1ccc(OCCCCCOc2ccc(C(=N)N)cc2)cc1 [PENTAMIDINE]
[12]
  IC90: 2 µg/mL (≈ 5.87 µM)

## CCCCCc1cc(O)c2c(c1)OC(C)(C)C1=C2C(OC(C)=O)C(C)(OC)CC1 (stereo not given)
[1]
  pIC50: 5.70
  pKi: 6.00
[3]
  pIC50: 5.55
  pKi: 5.85
[8]
  IC50: 3 µg/mL (≈ 7.45 µM)
[9]
  IC50: 3.3 µg/mL (≈ 8.2 µM)

## CCCCCc1cc(OC(C)=O)c2c(c1)OC(C)(C)C1=C2C2OC2(C)CC1 (stereo not given)
[1]
  pIC50: 6.03
  pKi: 6.33
[3]
  pIC50: 6.24
  pKi: 6.54

## C=C1C[C@H]2c3c(cc(CCCCC)cc3OS(=O)(=O)c3ccc(C)cc3)OC(C)(C)[C@@H]2CC1OO (stereo not given in full)
[1]
  pIC50: 5.69
  pKi: 5.99
[3]
  pIC50: 5.24
  pKi: 5.55

## CCCCCc1cc2c(c(OS(=O)(=O)c3ccc(C)cc3)c1)[C@@H]1[C@H](O)C(C)=CC[C@H]1C(C)(C)O2
[1]
  pIC50: 5.95
  pKi: 6.26
[3]
  pIC50: 5.89
  pKi: 6.19

## C=C1C[C@H]2C3=C(OC(C)(C)[C@@H]2C[C@H]1O)C(=O)C(CCCCC)=CC3=O
[5]; Staphylococcus aureus
  MIC: 10 µg/mL (≈ 29 µM)
[5]; [15]
  IC50: 5.53 µg/mL (≈ 16.1 µM)
[6]
  IC50: Not Active
  MIC: inactive
[10]; Staphylococcus aureus
  IC50: 2.03 µg/mL (≈ 5.89 µM)
[10]; [16]
  MIC: 2.5 µg/mL (≈ 7.26 µM)
[12]
  IC50: 0.6 µg/mL (≈ 1.74 µM)
  IC90: 1.3 µg/mL (≈ 3.77 µM)
[7]
  IC50: Not Active
  MIC: inactive
[11]; Cryptococcus neoformans
  IC50: 1.84 µg/mL (≈ 5.34 µM)
[11]; [17]
  MIC: 5 µg/mL (≈ 14.5 µM)

## C=C1C[C@H]2C3=C(OC(C)(C)[C@@H]2CC1OO)C(=O)C(CCCCC)=CC3=O (stereo in doubt; 25)
[6]
  MIC: inactive
[7]
  MIC: inactive

## CCCCCc1cc(O)c2c(c1)OC(C)(C)[C@@H]1C=C[C@@](C)(O)C[C@@H]21
[1]
  pIC50: 7.72
  pKi: 8.02
[2]
  pIC50: 6.41
  pKi: 6.71
[3]
  pIC50: 6.03
  pKi: 6.33
[4]
  pIC50: 4.94
  pKi: 5.24
